Laboratory results as given in ChEMBL document CHEMBL4004831, “Naphthalene diimide-polyamine hybrids as antiproliferative agents: Focus on the architecture of the polyamine chains” (Eur J Med Chem, 2017).

Columns and labels:
Homo sapiens = species on record: Homo sapiens; assay: Stabilization of 5'Dabcyl/3'FAM labeled human telomeric sequence G-quadruplex DNA assessed as increase in melting temperature at 2.5 uM pretreated for 5 mins at 30 degreeC followed by 5 mins incubation at 95 degreeC by fluorescence assay
Outline: (§1)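 FRET melting in LiP buffer (10 mM LiOH, 50 mM KCl, pH 7.0 with H3PO4), ex 488 nm, em 520 nm. Samples were held 5 min at 30 °C, heated at 1 °C/min to 95 °C, held 5 min, then re-annealed. Tm came from first derivatives; ΔTm = shift with ligand at 2.5; at least three runs.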

[1] = Stabilization of 5'Dabcyl/3'FAM labeled duplex DNA (unknown origin) assessed as increase in melting temperature at 2.5 uM pretreated for 5 mins at 30 degreeC followed by 5 mins incubation at 95 degreeC by fluorescence assay; outline: as §1
CCRF-CEM = assay: Growth inhibition of human CCRF-CEM cells incubated for 48 hrs by sulforhodamine B assay; assay type: functional
HL-60 = assay: Growth inhibition of human HL60 cells incubated for 48 hrs by sulforhodamine B assay; assay type: functional; conditions: HL-60, 48 h
K562 = assay: Growth inhibition of human K562 cells incubated for 48 hrs by sulforhodamine B assay; assay type: functional; conditions: K562, 48 h
RPMI-8226 = assay: Growth inhibition of human RPMI8226 cells incubated for 48 hrs by sulforhodamine B assay; assay type: functional; conditions: RPMI-8226, 48 h
SR = assay: Growth inhibition of human SR cells incubated for 48 hrs by sulforhodamine B assay; assay type: functional
A549 = assay: Growth inhibition of human A549/ATCC cells incubated for 48 hrs by sulforhodamine B assay; assay type: functional; conditions: A549, 48 h
HOP-92 = assay: Growth inhibition of human HOP92 cells incubated for 48 hrs by sulforhodamine B assay; assay type: functional; conditions: HOP-92, 48 h
NCI-H226 = assay: Growth inhibition of human NCI-H226 cells incubated for 48 hrs by sulforhodamine B assay; assay type: functional; conditions: NCI-H226, 48 h
HCC 2998 = assay: Growth inhibition of human HCC2998 cells incubated for 48 hrs by sulforhodamine B assay; assay type: functional; conditions: HCC 2998, 48 h
HCT-116 = assay: Growth inhibition of human HCT116 cells incubated for 48 hrs by sulforhodamine B assay; assay type: functional; conditions: HCT-116, 48 h
HT-29 = assay: Growth inhibition of human HT-29 cells incubated for 48 hrs by sulforhodamine B assay; assay type: functional; conditions: HT-29, 48 h
KM12 = assay: Growth inhibition of human KM12 cells incubated for 48 hrs by sulforhodamine B assay; assay type: functional; conditions: KM12, 48 h
SW-620 = assay: Growth inhibition of human SW620 cells incubated for 48 hrs by sulforhodamine B assay; assay type: functional; conditions: SW-620, 48 h
SF-295 = assay: Growth inhibition of human SF295 cells incubated for 48 hrs by sulforhodamine B assay; assay type: functional; conditions: SF-295, 48 h
SF-539 = assay: Growth inhibition of human SF539 cells incubated for 48 hrs by sulforhodamine B assay; assay type: functional; conditions: SF-539, 48 h
SNB-19 = assay: Growth inhibition of human SNB19 cells incubated for 48 hrs by sulforhodamine B assay; assay type: functional; conditions: SNB-19, 48 h
SNB-75 = assay: Growth inhibition of human SNB75 cells incubated for 48 hrs by sulforhodamine B assay; assay type: functional; conditions: SNB-75, 48 h
LOX IMVI = assay: Growth inhibition of human LOXIMVI cells incubated for 48 hrs by sulforhodamine B assay; assay type: functional
Malme-3M = assay: Growth inhibition of human MALME-3M cells incubated for 48 hrs by sulforhodamine B assay; assay type: functional
M14 = assay: Growth inhibition of human M14 cells incubated for 48 hrs by sulforhodamine B assay; assay type: functional; conditions: M14, 48 h
MDA-MB-435 = assay: Growth inhibition of human MDA-MB-435 cells incubated for 48 hrs by sulforhodamine B assay; assay type: functional; conditions: MDA-MB-435, 48 h
SK-MEL-2 = assay: Growth inhibition of human SK-MEL-2 cells incubated for 48 hrs by sulforhodamine B assay; assay type: functional; conditions: SK-MEL-2, 48 h
SK-MEL-28 = assay: Growth inhibition of human SK-MEL-28 cells incubated for 48 hrs by sulforhodamine B assay; assay type: functional; conditions: SK-MEL-28, 48 h
SK-MEL-5 = assay: Growth inhibition of human SK-MEL-5 cells incubated for 48 hrs by sulforhodamine B assay; assay type: functional; conditions: SK-MEL-5, 48 h
UACC-62 = assay: Growth inhibition of human UACC62 cells incubated for 48 hrs by sulforhodamine B assay; assay type: functional; conditions: UACC-62, 48 h
IGROV-1 = assay: Growth inhibition of human IGROV1 cells incubated for 48 hrs by sulforhodamine B assay; assay type: functional; conditions: IGROV-1, 48 h
OVCAR-3 = assay: Growth inhibition of human OVCAR3 cells incubated for 48 hrs by sulforhodamine B assay; assay type: functional; conditions: OVCAR-3, 48 h
OVCAR-4 = assay: Growth inhibition of human OVCAR4 cells incubated for 48 hrs by sulforhodamine B assay; assay type: functional; conditions: OVCAR-4, 48 h
OVCAR-5 = assay: Growth inhibition of human OVCAR5 cells incubated for 48 hrs by sulforhodamine B assay; assay type: functional; conditions: OVCAR-5, 48 h
OVCAR-8 = assay: Growth inhibition of human OVCAR8 cells incubated for 48 hrs by sulforhodamine B assay; assay type: functional; conditions: OVCAR-8, 48 h
NCI/ADR-RES = assay: Growth inhibition of human NCI-ADR-RES cells incubated for 48 hrs by sulforhodamine B assay; assay type: functional
A498 = assay: Growth inhibition of human A498 cells incubated for 48 hrs by sulforhodamine B assay; assay type: functional; conditions: A498, 48 h
ACHN = assay: Growth inhibition of human ACHN cells incubated for 48 hrs by sulforhodamine B assay; assay type: functional
RXF 393 = assay: Growth inhibition of human RXF393 cells incubated for 48 hrs by sulforhodamine B assay; assay type: functional; conditions: RXF 393, 48 h
SN12C = assay: Growth inhibition of human SN12C cells incubated for 48 hrs by sulforhodamine B assay; assay type: functional
UO-31 = assay: Growth inhibition of human UO31 cells incubated for 48 hrs by sulforhodamine B assay; assay type: functional; conditions: UO-31, 48 h
PC-3 = assay: Growth inhibition of human PC3 cells incubated for 48 hrs by sulforhodamine B assay; assay type: functional; conditions: PC-3, 48 h
DU-145 = assay: Growth inhibition of human DU145 cells incubated for 48 hrs by sulforhodamine B assay; assay type: functional; conditions: DU-145, 48 h
MCF7 = assay: Growth inhibition of human MCF7 cells incubated for 48 hrs by sulforhodamine B assay; assay type: functional; conditions: MCF7, 48 h
MDA-MB-231 = assay: Growth inhibition of human MDA-MB-231 cells incubated for 48 hrs by sulforhodamine B assay; assay type: functional; conditions: MDA-MB-231, 48 h
Hs-578T = assay: Growth inhibition of human Hs 578T cells incubated for 48 hrs by sulforhodamine B assay; assay type: functional
MDA-MB-468 = assay: Growth inhibition of human MDA-MB-468 cells incubated for 48 hrs by sulforhodamine B assay; assay type: functional; conditions: MDA-MB-468, 48 h

COc1ccccc1CNCCCN1C(=O)c2ccc3c4c(ccc(c24)C1=O)C(=O)N(CCCNCCNCCCN)C3=O gave a ΔTm (Homo sapiens) of 22 °C, a ΔTm [1] of 10.4 °C and a GI50 (CCRF-CEM) of 0.317 µM. The GI50 (HL-60) was 0.254 µM, the GI50 (K562) was 0.324 µM and the GI50 (RPMI-8226) was 10.9 µM. For the same compound, the GI50 (SR) was 0.898 µM, the GI50 (A549) was 3.01 µM and the GI50 (HOP-92) was 6.7 µM. It also gave a GI50 (NCI-H226) of 2.99 µM, a GI50 (HCC 2998) of 2.25 µM and a GI50 (HCT-116) of 0.717 µM. It also gave a GI50 (HT-29) of 2.07 µM, a GI50 (KM12) of 3.25 µM and a GI50 (SW-620) of 1.74 µM. It also gave a GI50 (SF-295) of 2.77 µM, a GI50 (SF-539) of 2.88 µM and a GI50 (SNB-19) of 2.18 µM. It also gave a GI50 (SNB-75) of 3.07 µM, a GI50 (LOX IMVI) of 2.1 µM and a GI50 (Malme-3M) of 1.61 µM. The GI50 (M14) was 2.07 µM, the GI50 (MDA-MB-435) was 2.07 µM and the GI50 (SK-MEL-2) was 2.67 µM. For the same compound, the GI50 (SK-MEL-28) was 3.03 µM, the GI50 (SK-MEL-5) was 1.57 µM and the GI50 (UACC-62) was 1.68 µM. The GI50 (IGROV-1) was 3.69 µM, the GI50 (OVCAR-3) was 2.16 µM and the GI50 (OVCAR-4) was 0.466 µM. It also gave a GI50 (OVCAR-5) of 5.24 µM, a GI50 (OVCAR-8) of 2.08 µM and a GI50 (NCI/ADR-RES) of 23.1 µM. For the same compound, the GI50 (A498) was 5.01 µM, the GI50 (ACHN) was 4.45 µM and the GI50 (RXF 393) was 1.65 µM. It also gave a GI50 (SN12C) of 2.09 µM, a GI50 (UO-31) of 10.8 µM and a GI50 (PC-3) of 5.91 µM. For the same compound, the GI50 (DU-145) was 3.65 µM, the GI50 (MCF7) was 0.422 µM and the GI50 (MDA-MB-231) was 2.09 µM. For the same compound, the GI50 (Hs-578T) was 5.51 µM and the GI50 (MDA-MB-468) was 0.456 µM.
CNCCCNCCCCNCCCN1C(=O)c2ccc3c4c(ccc(c24)C1=O)C(=O)N(CCCNCc1ccccc1OC)C3=O showed a ΔTm (Homo sapiens) of 26.1 °C, a ΔTm [1] of 17.1 °C and a GI50 (CCRF-CEM) of 2.77 µM. It also gave a GI50 (HL-60) of 3.68 µM, a GI50 (K562) of 2.78 µM and a GI50 (RPMI-8226) of 3 µM. It also gave a GI50 (SR) of 4.42 µM, a GI50 (A549) of 3.45 µM and a GI50 (HOP-92) of 2.21 µM. For the same compound, the GI50 (NCI-H226) was 2.17 µM, the GI50 (HCC 2998) was 3.12 µM and the GI50 (HCT-116) was 2.04 µM. The GI50 (HT-29) was 3.36 µM, the GI50 (KM12) was 2.75 µM and the GI50 (SW-620) was 2.16 µM. For the same compound, the GI50 (SF-295) was 1.33 µM, the GI50 (SF-539) was 2.04 µM and the GI50 (SNB-19) was 3.79 µM. For the same compound, the GI50 (SNB-75) was 1.05 µM, the GI50 (LOX IMVI) was 3.03 µM and the GI50 (Malme-3M) was 0.939 µM. For the same compound, the GI50 (M14) was 2.63 µM, the GI50 (MDA-MB-435) was 0.795 µM and the GI50 (SK-MEL-2) was 4.46 µM. For the same compound, the GI50 (SK-MEL-28) was 1.4 µM, the GI50 (SK-MEL-5) was 0.813 µM and the GI50 (UACC-62) was 0.711 µM. The GI50 (IGROV-1) was 3.02 µM, the GI50 (OVCAR-3) was 2.93 µM and the GI50 (OVCAR-4) was 1.7 µM. For the same compound, the GI50 (OVCAR-5) was 5.35 µM, the GI50 (OVCAR-8) was 2.89 µM and the GI50 (NCI/ADR-RES) was 7.09 µM. The GI50 (A498) was 1.78 µM, the GI50 (ACHN) was 2.86 µM and the GI50 (RXF 393) was 3.82 µM. It also gave a GI50 (SN12C) of 2.95 µM, a GI50 (UO-31) of 4.31 µM and a GI50 (PC-3) of 7.45 µM. It also gave a GI50 (DU-145) of 5.09 µM, a GI50 (MCF7) of 2.77 µM and a GI50 (MDA-MB-231) of 4.63 µM. It also gave a GI50 (Hs-578T) of 2.9 µM and a GI50 (MDA-MB-468) of 1.89 µM.
